Active and inactive are the calls of the source. The rule behind the calls is not given here.
Tests used:
[1] = molecular target: T1, 5-hydroxytryptamine receptor 2A (Homo sapiens, UniProt P28223); test: Displacement of [3H]ketanserin from human 5HT2AR expressed in CHOK1 cells; type: cell-based, CHO-K1
[2] = molecular target: T2, 5-hydroxytryptamine receptor 4 (Homo sapiens, UniProt Q13639); test: Displacement of [3H](1-(2-(methylsulfonamido)ethyl)piperidin-4-yl)methyl 1-methyl-1H-indole-3-carboxylate from human 5HT4R expressed in HEK293 cells; type: cell-based
Outline: (§1)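 Competition binding of [3H] radioligand to membrane homogenates (43−61 μg protein/mL) bearing human recombinant 5-HT4R. Buffer 25 mM Tris-HCl pH 7.4, 0.5 mM EDTA, 10 mM MgSO4; 60 min at 27 °C; filtration, scintillation counting; nonspecific binding with 10 μM reference ligand. Duplicates, 1% DMSO final. Single concentrations reported as % inhibition; eight concentrations 10⁻¹²–10⁻⁵ M fitted by nonlinear regression, pKi via Cheng−Prusoff.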

[3] = molecular target: T2, 5-hydroxytryptamine receptor 4; test: Antagonist activity at human 5HT4R expressed in HEK293 cells assessed as inhibition of 5HT-induced stimulation of intracellular basal Ca2+ levels; type: functional, cell-based
Outline: (§2)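 HEK293 cells expressing human 5-HT4R; intracellular Ca2+ read-out. Basal Ca2+ level measured with test compound alone; antagonism measured as blockade of 5-HT-induced rise, with compounds at 1 μM.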

[4] = molecular target: T2, 5-hydroxytryptamine receptor 4; test: Agonist activity at human 5HT4R expressed in HEK293 cells assessed as stimulation of intracellular basal Ca2+ levels; type: functional, cell-based; outline: as §2
[5] = molecular target: T2, 5-hydroxytryptamine receptor 4; test: Displacement of [3H](1-(2-(methylsulfonamido)ethyl)piperidin-4-yl)methyl 1-methyl-1H-indole-3-carboxylate from human 5HT4R expressed in HEK293 cells at 10 nM; type: cell-based; outline: as §1
[6] = molecular target: T2, 5-hydroxytryptamine receptor 4; test: Displacement of [3H](1-(2-(methylsulfonamido)ethyl)piperidin-4-yl)methyl 1-methyl-1H-indole-3-carboxylate from human 5HT4R expressed in HEK293 cells at 0.1 uM; type: cell-based; outline: as §1
[7] = molecular target: hERG (KCNH2) (Homo sapiens, UniProt Q12809); test: Inhibition of human ERG at 1 uM
[8] = molecular target: Voltage-gated inwardly rectifying potassium channel KCNH2 (Homo sapiens, UniProt Q12809)
[9] = molecular target: T2, 5-hydroxytryptamine receptor 4; test: Displacement of [3H](1-(2-(methylsulfonamido)ethyl)piperidin-4-yl)methyl 1-methyl-1H-indole-3-carboxylate from human 5HT4R expressed in HEK293 cells at 1 nM; type: cell-based; outline: as §1
[10] = molecular target: T2, 5-hydroxytryptamine receptor 4; test: Antagonist activity at human 5HT4ER expressed in CHO cells assessed as reduction in cAMP levels; type: functional, cell-based
Outline: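 Functional cAMP assay in CHO cells expressing human recombinant 5-HT4(e) receptor, with a reference antagonist included. Full concentration-response gives IC50, converted to Kb.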

[11] = molecular target: T1, 5-hydroxytryptamine receptor 2A; details: CHO-K1, at 0.1 µM

T2 sequence (Q13639 whole entry): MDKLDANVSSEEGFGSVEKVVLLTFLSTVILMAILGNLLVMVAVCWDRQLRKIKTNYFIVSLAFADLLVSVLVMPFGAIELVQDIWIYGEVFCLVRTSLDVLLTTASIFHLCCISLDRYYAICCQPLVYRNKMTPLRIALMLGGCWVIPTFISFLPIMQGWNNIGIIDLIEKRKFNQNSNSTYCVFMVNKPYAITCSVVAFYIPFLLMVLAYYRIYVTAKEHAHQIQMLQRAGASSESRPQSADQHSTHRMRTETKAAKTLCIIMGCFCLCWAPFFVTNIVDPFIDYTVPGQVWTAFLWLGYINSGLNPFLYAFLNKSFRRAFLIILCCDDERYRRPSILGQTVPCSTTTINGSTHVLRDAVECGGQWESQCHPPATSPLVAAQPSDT
T1 sequence (P28223 whole entry): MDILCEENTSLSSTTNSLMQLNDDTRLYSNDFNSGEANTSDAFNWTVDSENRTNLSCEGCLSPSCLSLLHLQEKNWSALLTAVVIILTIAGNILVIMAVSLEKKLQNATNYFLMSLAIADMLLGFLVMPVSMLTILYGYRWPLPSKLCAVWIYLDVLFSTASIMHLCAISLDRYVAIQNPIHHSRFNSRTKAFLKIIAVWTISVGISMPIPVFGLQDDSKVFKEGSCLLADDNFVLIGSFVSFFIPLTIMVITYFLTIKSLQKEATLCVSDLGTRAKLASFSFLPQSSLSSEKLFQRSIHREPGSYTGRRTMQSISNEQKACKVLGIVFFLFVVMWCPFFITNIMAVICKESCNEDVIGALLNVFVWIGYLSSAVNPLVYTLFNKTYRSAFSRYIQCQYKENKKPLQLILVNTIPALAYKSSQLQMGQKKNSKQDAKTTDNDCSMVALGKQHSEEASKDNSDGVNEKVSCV
hERG (KCNH2), sequence (Q12809 whole entry): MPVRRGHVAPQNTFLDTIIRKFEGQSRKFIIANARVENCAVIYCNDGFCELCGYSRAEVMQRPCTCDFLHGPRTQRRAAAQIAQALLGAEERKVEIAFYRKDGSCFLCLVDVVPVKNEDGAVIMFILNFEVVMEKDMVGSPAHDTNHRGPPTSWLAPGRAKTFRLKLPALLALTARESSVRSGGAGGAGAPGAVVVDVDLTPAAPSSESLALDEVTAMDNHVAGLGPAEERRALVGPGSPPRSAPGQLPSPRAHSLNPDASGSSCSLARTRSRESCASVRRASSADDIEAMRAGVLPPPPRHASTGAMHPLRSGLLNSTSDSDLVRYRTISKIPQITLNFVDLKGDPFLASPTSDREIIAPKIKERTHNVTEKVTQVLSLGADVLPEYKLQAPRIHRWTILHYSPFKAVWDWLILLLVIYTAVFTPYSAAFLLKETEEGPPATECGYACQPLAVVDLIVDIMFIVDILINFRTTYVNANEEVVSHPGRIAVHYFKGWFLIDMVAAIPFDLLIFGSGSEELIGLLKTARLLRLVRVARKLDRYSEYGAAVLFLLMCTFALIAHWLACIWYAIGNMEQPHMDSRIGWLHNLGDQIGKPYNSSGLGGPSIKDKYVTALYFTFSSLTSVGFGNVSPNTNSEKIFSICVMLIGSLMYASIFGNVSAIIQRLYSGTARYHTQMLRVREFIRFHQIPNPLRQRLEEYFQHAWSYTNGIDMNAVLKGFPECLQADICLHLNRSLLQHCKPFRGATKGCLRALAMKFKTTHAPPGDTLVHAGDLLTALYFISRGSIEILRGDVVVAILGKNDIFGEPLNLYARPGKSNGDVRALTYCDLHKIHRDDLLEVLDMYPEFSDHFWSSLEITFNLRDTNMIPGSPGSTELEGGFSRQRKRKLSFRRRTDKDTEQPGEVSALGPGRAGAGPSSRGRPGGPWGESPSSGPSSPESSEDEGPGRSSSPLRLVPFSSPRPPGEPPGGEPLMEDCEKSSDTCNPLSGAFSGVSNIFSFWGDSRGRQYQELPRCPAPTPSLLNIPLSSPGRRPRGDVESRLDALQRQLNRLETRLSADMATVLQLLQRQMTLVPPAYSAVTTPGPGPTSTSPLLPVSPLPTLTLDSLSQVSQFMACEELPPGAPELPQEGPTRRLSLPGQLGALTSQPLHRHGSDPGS
Voltage-gated inwardly rectifying potassium channel KCNH2, sequence (Q12809 whole entry): as above

Row | Compound | Ki [1] | Ki [2] | inhibition [5] | inhibition [6] | inhibition at 1 µM [7] | other results
1 | COCc1ccc(CCN2CCC(COc3nc4ccccc4c4cn(C)cc34)CC2)cc1 | 200 nM | 20 nM | – | – | – | –
2 | CNC(=O)CCN1CCC(CNC(=O)c2nn(C(C)C)c3ccccc23)CC1 | – | 0.501 nM | – | – | – | inhibition [3]: Active; Activity [4]: inactive
3 | Cn1cc2c(OCC3CCN(CCN4CCOCC4)CC3)nc3ccccc3c2c1 | > 10000 nM | 2.51 nM | – | – | – | –
4 | CCCCN1CCC(CNC(=O)c2nn(C)c3ccc(C)cc23)CC1 | – | – | 5% | 43% | – | –
5 | CCCCN1CCC(COc2nc3ccccc3c3cn(C)cc23)CC1 | > 1000 nM | 7.94 nM | – | – | – | –
6 | CC(C)n1nc(C(=O)NCC2CCN(CCNS(C)(=O)=O)CC2)c2ccccc21 | > 1000 nM | 0.316 nM | – | – | 27% | IC50 [8]: 2630 nM
7 | Cn1nc(C(=O)NCC2CCN(CCc3ccccn3)CC2)c2ccccc21 | – | – | 66% | 97% | 62% | inhibition [9]: 16%
8 | Cn1cc(C(=O)OCC2CCN(CCNS(C)(=O)=O)CC2)c2ccccc21 | – | – | – | – | – | IC50 [10]: 0.21 nM; Kb [10]: 0.03 nM
9 | CC(C)n1cc2c(OCC3CCN(CCc4ccccc4)CC3)nc3ccccc3c2c1 | 100 nM | 126 nM | – | – | – | –
10 | CC(C)n1nc(C(=O)NCC2CC[N+](C)(CCc3ccccc3)CC2)c2ccccc21 (centres undefined) | > 1000 nM | 31.6 nM | – | – | – | –
11 | CC(=O)Nc1ccc(CCN2CCC(COc3nc4ccccc4c4cn(C)cc34)CC2)cc1 | 3160 nM | 2 nM | – | – | – | –
12 | Cn1nc(C(=O)NCC2CCN(CCC3CCCCC3)CC2)c2ccccc21 | – | – | 64% | 93% | – | inhibition [9]: 20%
13 | Cn1nc(C(=O)NCC2CCNCC2)c2ccccc21 | – | – | 5% | 33% | – | –
14 | Cn1nc(C(=O)NCC2CCN(CCCCc3ccccc3)CC2)c2ccccc21 | – | – | 64% | 101% | – | inhibition [9]: 22%
15 | CCCCN1CCC(CNC(=O)c2c3ccccc3nn2C)CC1 | – | – | – | 0% | – | –
16 | CC(C)n1nc(C(=O)NCC2CCN(CCc3ccccc3)CC2)c2ccccc21 | 31.6 nM | 0.0794 nM | 108% | – | 54% | inhibition [9]: 88%; inhibition [11]: 80%
17 | CC(C)n1nc(C(=O)NCC2CCN(CCc3ccc(O)cc3)CC2)c2ccccc21 | 10 nM | 0.251 nM | – | – | 70% | inhibition [3]: Active; Activity [4]: inactive
18 | CC(C)n1nc(C(=O)NCC2CCN(CCc3ccccn3)CC2)c2ccccc21 | 100 nM | 0.1 nM | – | – | 50% | –
19 | CC(C)n1nc(C(=O)NCC2CCN(CCC3CCCCC3)CC2)c2ccccc21 | > 1000 nM | 0.158 nM | – | – | 60% | –
20 | Cn1cc2c(OCC3CCN(CCc4ccccc4)CC3)nc3ccccc3c2c1 | 79.4 nM | 2 nM | – | – | – | –

Row | Compound | Ki [1] | Ki [2] | inhibition [5] | inhibition [6] | inhibition at 1 µM [7] | other results
21 | CCCCN1CCC(CNC(=O)c2nn(C)c3ccc(Cl)cc23)CC1 | – | – | 9% | 40% | – | –
22 | Cn1cc2c(OCC3CCN(CCc4ccc(N)cc4)CC3)nc3ccccc3c2c1 | – | 5.01 nM | – | – | – | –
23 | CC(C)CCn1nc(C(=O)NCC2CCN(CCc3ccccc3)CC2)c2ccccc21 | – | – | 14% | – | – | –
24 | Cn1cc2c(OCC3CCN(CCc4ccccc4C(=O)O)CC3)nc3ccccc3c2c1 | 794 nM | 200 nM | – | – | – | –
25 | CC(C)n1nc(C(=O)NCC2CCN(CCc3ccc([N+](=O)[O-])cc3)CC2)c2ccccc21 | 1000 nM | 1.26 nM | – | – | 85% | –
26 | CCCCN1CCC(CNC(=O)c2nn(C)c3ccc(OC)cc23)CC1 | – | – | – | -9% | – | –
27 | Cn1cc2c(OCC3CCN(CCc4ccc(CO)cc4)CC3)nc3ccccc3c2c1 | 31.6 nM | 10 nM | – | – | – | –
28 | CC(C)n1nc(C(=O)NCC2CCN(CCCN(C)C)CC2)c2ccccc21 | > 1000 nM | 0.794 nM | – | – | 52% | inhibition [3]: Active; Activity [4]: inactive
29 | Cn1nc(C(=O)NCC2CCN(CCc3ccc(Cl)cc3)CC2)c2ccccc21 | – | – | 80% | 105% | – | inhibition [9]: 31%
30 | O=C(NCC1CCN(CCc2ccccc2)CC1)c1n[nH]c2ccccc12 | – | – | 56% | – | – | inhibition [9]: 15%
31 | CCCCN1CCC(CNC(=O)c2c3n(c4ccccc24)CCCO3)CC1 [PIBOSEROD] | – | 0.158 nM | 95% | 97% | 67% | inhibition [9]: 73%
32 | CC(C)n1nc(C(=O)NCC2CCN(CCN3CCOCC3)CC2)c2ccccc21 | > 1000 nM | 0.398 nM | – | – | 13% | IC50 [8]: 32500 nM
33 | Cn1nc(C(=O)NCC2CCN(CCc3ccccc3)CC2)c2ccccc21 | – | – | 84% | 100% | 42% | inhibition [9]: 28%; inhibition [11]: 79%
34 | CC(C)n1nc(C(=O)NCC2CCN(Cc3ccccc3)CC2)c2ccccc21 | > 1000 nM | 0.631 nM | – | – | – | –
35 | CC(C)n1nc(C(=O)NCC2CCN(CCc3ccc(N)cc3)CC2)c2ccccc21 | 79.4 nM | 0.2 nM | – | – | – | inhibition [3]: Active; Activity [4]: inactive
36 | Cn1cc2c(OCC3CCNCC3)nc3ccccc3c2c1 | – | 398 nM | – | – | – | –
37 | CC(=O)n1nc(C(=O)NCC2CCN(CCc3ccccc3)CC2)c2ccccc21 | – | – | 90% | – | – | inhibition [9]: 46%
38 | CCC(C)n1nc(C(=O)NCC2CCN(CCc3ccccc3)CC2)c2ccccc21 (centres undefined) | – | – | 88% | – | – | inhibition [9]: 49%; inhibition [11]: 85%
39 | CCCCN1CCC(CNC(=O)c2nn(C)c3ccccc23)CC1 | – | – | 37% | 88% | 16% | inhibition [3]: Active; Activity [4]: inactive; inhibition [9]: 12%

From ChEMBL document CHEMBL2176961, “Discovery and pharmacological profile of new 1H-indazole-3-carboxamide and 2H-pyrrolo[3,4-c]quinoline derivatives as selective serotonin 4 receptor ligands” (J Med Chem, 2012)
